According to paper PMC4076841 (Biomaterials, 2014):
One block for each compound: values may come before it.

Columns and labels:
[1] = Biodistribution of Pt in A375M tumor-bearing mice; assay type: in vivo; conditions: 1 mg/kg Pt IV, 24 h post injection
[2] = Toxicity and pathology studies; assay type: in vivo, mice
Summary of the method: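 Female athymic nude mice (5–6 wk, 18–22 g) were dosed IV weekly during therapeutic treatment. Mice for histology received four doses of 1 mg/kg each. Serum AST, ALT and BUN were measured, with BUN taken 7 days after the last dose. Heart, liver, spleen, lung and kidney were formalin-fixed, H&E-stained and imaged by light microscopy. Data are mean ± SEM, compared by one-way ANOVA.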

[3] = cited from earlier work
[4] = cited from earlier work; remark: listed apart in the source

- accumulation in tumors, injected dose (ID) per gram [1]: 1.2 % ID/g
SMILES: [NH2][Pt]([NH2])([Cl])[Cl] [CDDP, cisplatin]
- nephrotoxicity (kidney H&E histology) ([2]; four doses, 1 mg/kg each): glomeruloscelorsis, tubular cell atrophy, and cystic dilatation of renal tubes
- BUN versus control group ([2]; measured 7 days after the last treatment): no significant difference
- ALT ([2]; serum, after treatment): fell within the normal range
- AST ([2]; serum, after treatment): fell within the normal range

SMILES: [NH2][Pt]([NH2])([I])[I] [CDDP-I, iodinated cisplatin]
- solubility in water and organic solvents [3]: insolubility
- anti-tumor efficacy [4]: ineffective
